Laboratory results: ChEMBL document CHEMBL1141431, “Brandisianins A-F, isoflavonoids isolated from Millettia brandisiana in a screening program for death-receptor expression enhancement activity” (J Nat Prod, 2007)
Activity calls are given as the source filed them. No cut-off for these calls is given here.

How the values were obtained:
DLD-1 [1] = assay: Activation of death-receptor 5 expression in human DLD-1/ SacI cells at 35.0 uM by luciferase assay relative to control; format: functional
Procedure, shortened: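 DLD-1 human colon cancer cells stably carrying pDR5/SacI (human DR5 promoter–luciferase) plated at 2 × 10^5 cells/well in RPMI with 10% FBS, 24 h at 37 °C, 5% CO2, then exposed 24 h to compound (tested at 17.5 and 35.0 µM). Lysed, luciferase substrate added, luminescence read; activity as relative light intensity versus EtOH-treated control cells; luteolin 17.5 µM positive control; n = 3.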

HeLa = assay: Cytotoxicity against human HeLa cells; format: functional, cell-based
DLD-1 [2] = assay: Cytotoxicity against human DLD1 cells; format: functional, cell-based
DLD-1 [3] = assay: Activation of death-receptor 5 expression in human DLD-1/ SacI cells at 17.5 uM by luciferase assay relative to control; format: functional, cell-based
Procedure, shortened: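 DLD-1/SacI (human colon cancer line stably carrying human DR5 promoter–luciferase construct) seeded in RPMI with 10% FBS, 24 h at 37 °C, 5% CO2. Treated with samples (17.5 and 35.0 µM) 24 h. Lysed, luciferase substrate added, luminescence read. Activity expressed as light intensity relative to EtOH-treated control cells. Luteolin 17.5 µM as positive control. Means, n = 3 ± SD.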

| SMILES | Fold change (DLD-1 [1]) | IC50 (HeLa) [µM] | IC50 (DLD-1 [2]) [µM] | Activity (DLD-1 [3]) |
| --- | --- | --- | --- | --- |
| COc1cc(-c2coc3c4c(cc(O)c3c2=O)OC(C)(C)C=C4)c(OC)cc1O | 2.4 | > 25 | > 25 |  |
| Oc1cc(O)c2c(c1)O[C@H](c1ccc(O)c(O)c1)[C@H](O)C2 [(-)-EPICATECHIN] |  | > 25 | > 25 |  |
| COc1cc(-c2coc3cc(O)cc(O)c3c2=O)c(OC)cc1OCC=C(C)C [BRANDISIANIN A] |  | > 25 | > 25 |  |
| C=C(C)[C@H]1Cc2c(cc(O)c3c(=O)c(-c4cc(OC)c(O)cc4OC)coc23)O1 [BRANDISIANIN B] |  | 9.7 | > 25 |  |
| COc1cc(-c2coc3c(CC=C(C)C)c(O)cc(O)c3c2=O)c(OC)cc1O [BRANDISIANIN C] |  | 19.1 | > 25 |  |
| COc1cc(-c2coc3c4c(cc(O)c3c2=O)O[C@@](C)(CO)C=C4)c(OC)cc1O [BRANDISIANIN D] | 3 | > 25 | > 25 | Active |
| COc1cc(-c2coc3c(C/C=C(\C)CO)c(O)cc(O)c3c2=O)c(OC)cc1O [BRANDISIANIN E] |  | 21.7 | > 25 |  |
| COc1cc2c(cc1O)[C@@H]1Oc3c(cc(OC)c(OC)c3O)[C@@H]1CO2 [BRANDISIANIN F] |  | > 25 | > 25 |  |
| O=C1C[C@@H](c2ccc(O)cc2)Oc2cc(O)cc(O)c21 [NARINGENIN] |  | > 25 | > 25 |  |
| COc1cc(-c2coc3cc(O)cc(O)c3c2=O)c(OC)cc1O [OLIBERGIN A] |  | > 25 | > 25 |  |
| COc1cc(-c2coc3cc(O)c(CC=C(C)C)c(O)c3c2=O)c(OC)cc1O [VIRIDIFLORIN] |  | > 25 | > 25 |  |
